Source: PubChem BioAssay (The Scripps Research Institute Molecular Screening Center)
TDP2 absorb: TDP2 (human) inhibition, absorbance primary screen | recombinant TDP2, T5PNP hydrolysis, p-nitrophenol absorbance 415 nm | inhibition, % at 12.8 µM | 0.34% of 370,000 active | AID 720702;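 active = inhibition above the mean of all tested compounds plus 3 SD, set per campaign, cut at about 25% in these data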;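 note: 0% = DMSO with enzyme and 100% = buffer with substrate but no TDP2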
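Read-out basis: percent inhibition. System: recombinant human TDP2. Buffer or medium: Mg2+-containing Tris-HCl buffer, pH 7.5. Repeats: single replicate. Timing: reaction 2 h, 37 °C. Benchmarks: high control without enzyme, low control DMSO plus TDP2. Probe or stimulus: 5 mM T5PNP. Doses: 12.8 µM only. Measured by: epi absorbance of p-nitrophenol freed from T5PNP by hydrolysis.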
MBD2 DNA inh: inhibitors of human MBD2 binding to methylated oligonucleotide | Q9UBB5 | TR-FRET | inhibition, % at 4.4 µM | 0.31% of 370,000 active; in the data active = inhibition above about 13%
LEDGF integ inh: blocks HIV-1 LEDGF/p75-dependent DNA integration; TR-FRET IN-LEDGF/p75 DNA integration, Eu/Cy5; inhibition, % at 3.7 µM; 0.64% of 370,000 active; AID 743269;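 active = inhibition above the screen-wide mean plus 3 SD, cut at about 13% in these data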;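 note: signal is the Cy5 over europium emission ratio at 671 and 618 nm; 0% = plate median of compound wells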
PRMT1 inh: PRMT1 (human) inhibition, primary screen; inhibition, % at 2.79 µM; Q99873; recombinant PRMT1, activity-based probe fluorescence polarization; 1.3% of 370,000 active; AID 652257;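 active = inhibition above about 21% made by adding two undisclosed values, limit read from the data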
Target sequence (Q99873 whole entry, looked up): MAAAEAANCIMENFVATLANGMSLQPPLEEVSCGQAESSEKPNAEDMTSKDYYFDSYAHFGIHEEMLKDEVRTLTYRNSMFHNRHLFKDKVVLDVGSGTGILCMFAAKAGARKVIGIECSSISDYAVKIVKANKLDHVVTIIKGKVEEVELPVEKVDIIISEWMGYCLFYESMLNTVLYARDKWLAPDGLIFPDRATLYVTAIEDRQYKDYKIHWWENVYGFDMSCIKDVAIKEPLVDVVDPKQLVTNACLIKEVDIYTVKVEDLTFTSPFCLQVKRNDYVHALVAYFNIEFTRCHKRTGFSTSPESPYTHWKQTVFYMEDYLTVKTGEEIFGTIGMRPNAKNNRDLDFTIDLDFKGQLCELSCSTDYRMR
UHRF1 MBD2 ctr: human UHRF1 methylated DNA binding inhibitors. inhibition, % at 4.4 µM. Q96T88. UHRF1 binding to methylated oligo, TR-FRET. 0.75% of 370,000 active; in the data active = inhibition above about 21%;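 note: UHRF1 SRA domain binding a hemimethylated CpG hairpin DNA probe; 0% = median of test compound wells and 100% = reference inhibitor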
SIAE primary: blocks human sialic acid acetylesterase; Q9HAT2; SIAE FP-Rh probe binding, fluorescence polarization; inhibition, % at 9.66 µM; 0.69% of 370,000 active; AID 1053197;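 active = inhibition above a cutoff: mean of compounds within the control limits plus 3 SD of those, cut at about 17% in these data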;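 note: 0% = plate median of compound wells and 100% = probe without SIAE protein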
SIAE inh conf: confirmation of human SIAE inhibitors; shares compounds with SIAE primary; SIAE FP-Rh activity-based probe, fluorescence polarization; inhibition, % at 9.66 µM; 13% of 2,300 active;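 active = mean inhibition of the replicates above the hit cutoff set in the primary screen, cut at about 17% in these data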;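 note: 0% = SIAE with DMSO and probe and 100% = probe without SIAE; inhibitors lower polarization as more probe stays unbound to SIAE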
Starred values were filed as active, the others as inactive; x = no result shown; + = active, no number. In the library only some 3.3% were active in any assay of this set; here they are far more common.

SMILES | TDP2 absorb | MBD2 DNA inh | LEDGF integ inh | PRMT1 inh | UHRF1 MBD2 ctr | SIAE primary | SIAE inh conf
Oc1ccccc1C=NNC(=S)NN=Cc1ccccc1O | 7 | -3 | 2 | 3 | -5 | 42* | 52*
COc1ccc(-n2c(C)c3c(OC)cccc(=O)c3c2C)cc1 | 12 | -3 | -2 | 14 | -4 | -2 | x
CCC[C@H]1[C@@H](NC(=O)c2cccc(Cl)c2)CC[C@@]23CCCN2C(=O)CCC[C@@H]13 | -5 | -1 | 4 | 0 | -1 | -5 | x
C/C(=N\NC(=O)c1cc2ccccc2cc1O)c1cccs1 | 2 | 1 | 3 | -4 | -1 | 28* | 1
CCOC(=O)CC[C@@]1(C(=O)OCC)C[C@@H](CC(=O)NCc2ccc(C)o2)C(=O)N2CCCC=C21 | 2 | 4 | -3 | 11 | 0 | -4 | x
S=C(Nc1ccc2nsnc2c1)NC1CCCCC1 | 7 | -3 | -4 | 1 | -8 | 19* | 2
CC(CC(=O)N1CCN(S(=O)(=O)c2ccc(Cl)cc2)CC1)n1cncn1 (stereo not drawn) | -15 | 7 | 2 | -2 | 6 | 18* | -4
CCOc1ccc(-n2c(C)cc(/C=N/NC(=O)C(N)=O)c2C)cc1 | 2 | -2 | 2 | 3 | -5 | 20* | -1
Cc1cc2nn(-c3cccc4ccccc34)nc2cc1N | -2 | 5 | 1 | 2 | 2 | 3 | x
CCn1c(COc2ccc(Cl)cc2)nnc1SCC(=O)Nc1ccccc1-c1ccccc1 | 2 | 6 | 5 | -9 | 0 | -2 | x
O=C(CSc1nnc(COc2ccccc2)n1Cc1ccco1)Nc1ccc2c(c1)OCO2 | -1 | 2 | -2 | 11 | 0 | 5 | x
CCCOC(=O)Nc1nc2ccccc2o1 | -5 | -2 | 1 | -1 | 0 | 9 | x
CC(C)(C)OC(=O)N1Cc2[nH]c3ccccc3c2C[C@@H]1C(=O)O | 14 | -1 | -1 | -1 | 1 | 26* | 3
COc1ccccc1N1CCN(/N=C/c2cc(OC)c(O)c(OC)c2)CC1 | 8 | 0 | -1 | 2 | 0 | 20* | -2
COc1cccc(CN2CCNC(=O)C2CC(=O)NCc2cn3ccccc3n2)c1OC (stereo not drawn) | 5 | 2 | 2 | 0 | -5 | 22* | -3
O=C(Nc1cccc(Cl)c1)OC1CCC12CCC(c1ccccc1)CC2 (stereo not drawn) | 5 | -7 | 4 | -6 | -2 | -16 | x
O=C(CSc1nc2ccc(Cl)cc2[nH]1)Nc1ccc2[nH]c(=O)[nH]c2c1 | 2 | 5 | 0 | 5 | 0 | 18* | 2
CCCCCCCCN1C(=O)[C@@H](CC(=O)NCCCOCCCC)C[C@@]2(C(=O)OC)C1=C[C@H](C(C)(C)C)O[C@@H]2C | -14 | 6 | -3 | 2 | 0 | 0 | x
CN(C)c1ccc(NC(=O)Nc2ccc3c(c2)c(=O)n(C)n3Cc2ccc(Cl)cc2)cc1 | -3 | -7 | 3 | 15 | -3 | 27* | 15
COc1ccc(C2=Nc3cccc4cccc(c34)N2)cc1 | 18 | -6 | 0 | 3 | -2 | 26* | 2
CCNC(=S)Nc1ccc(Cl)cc1 | -9 | 0 | 0 | 1 | 5 | 12 | x
CCOC(=O)Cc1csc(NS(=O)(=O)c2ccc(F)cc2)n1 | 8 | 5 | -4 | 1 | 0 | 19* | -1
O=C(c1cccc(C(F)(F)F)c1)N1CC[C@H]2[C@H](CCCN2Cc2ccccc2)C1 | 2 | -1 | -1 | 1 | -3 | -1 | x
CCOc1ccc(CN2CCNC(=O)C2CC(=O)NCc2ccccn2)cc1 (stereo not drawn) | -4 | -4 | 0 | 2 | 3 | 18* | -4
CCOc1ccc2nc(SC3CC(=O)N(c4ccc(OC)cc4)C3=O)sc2c1 (stereo not drawn) | 0 | -4 | -3 | 7 | 1 | -6 | x
SMILES | TDP2 absorb | MBD2 DNA inh | LEDGF integ inh | PRMT1 inh | UHRF1 MBD2 ctr | SIAE primary | SIAE inh conf
COc1ccc(CCNC(=O)c2cc(-c3ccccn3)nc3ccccc23)cc1 | 0 | 4 | -1 | 4 | -1 | -2 | x
COC(=O)[C@]12C[C@H](CC(=O)NCc3ccc(OC)c(OC)c3)C(=O)N(CCc3ccc(OC)c(OC)c3)C1=C[C@H](C(C)(C)C)O[C@@H]2C | 6 | 1 | 3 | 4 | 0 | 2 | x
O=C(NNC(=O)c1sccc1-n1cccc1)c1cccs1 | 4 | -3 | 1 | -5 | 1 | 6 | x
CC(C)C(C(=O)Nc1ccc2c(c1)OCO2)N1C(=O)c2ccccc2C1=O (stereo not drawn) | 3 | -1 | 4 | 1 | -1 | -2 | x
CC(/C=C/C(=O)c1ccc(C)cc1)=C\c1ccccc1 | -20 | -2 | 8 | 15 | 6 | -2 | x
COc1ccc(NC(=O)c2cc3c(Cl)nc4ccccc4c3s2)cc1OC | 1 | -4 | 5 | -3 | -3 | 26* | -4
O=C(Cn1c(=S)[nH]c2ncccc2c1=O)NCCc1ccccc1 | -19 | -6 | 3 | -2 | 3 | 36* | -3
CN(C(=O)CSc1ncnc2sc3c(c12)CCC3)C1CCS(=O)(=O)C1 (stereo not drawn) | 7 | -1 | -2 | 3 | -4 | 9 | x
O=C1C(=O)N(Cc2ccc(-c3ccccc3)cc2)c2ccc(OC(F)(F)F)cc21 | 1 | -1 | 1 | 3 | -3 | 1 | x
CN1C(=O)CC(N2CCC(C(N)=O)CC2)C1=O (stereo not drawn) | -11 | 3 | 0 | 7 | 5 | -2 | x
CCC[C@H]1[C@@H](NC(=O)c2ccc(N(C)C)cc2)CC[C@@]23CCCN2C(=O)CCC[C@@H]13 | 0 | -6 | 5 | 3 | 2 | 4 | x
CN1CCN(c2ccc(CNC(=O)c3ccc(-c4ccc(F)c(F)c4)c4ccoc34)cc2)CC1 | -6 | 0 | 4 | 0 | -1 | 19* | 7
NS(=O)(=O)c1cccc(C(=O)NC2CCSc3ccccc32)c1 (stereo not drawn) | -6 | -2 | 2 | 0 | 0 | 3 | x
CCN(CC(=O)NCc1ccc(Cl)cc1)C(=O)CCC(=O)c1ccc(F)cc1 | -1 | -4 | -1 | -2 | -2 | 20* | -2
CC1=C(C(=O)Nc2ccc(C)cc2)C(c2ccco2)NC(=O)N1 (stereo not drawn) | 0 | 1 | 1 | -2 | -1 | 23* | -9
O=C(Nc1ccc(Cl)cc1)Nc1cc(S(=O)(=O)N2CCOCC2)ccc1N1CCCC1 | 1 | 6 | 0 | 2 | 6 | 6 | x
COCCN(C(=S)Nc1c(C)cccc1C)C(C)c1cccnc1 (stereo not drawn) | 9 | -1 | 2 | -4 | -1 | 7 | x
